Granule exo inh: LAMP-1 surface exposure blockers, TALL-104 cells – cell-based, flow cytometry, MLPCN library, primary screen | TALL-104 LAMP-1 surface exposure; cells stimulated with thapsigargin and PMA | inhibition, % at 10 µM | hit rate 0.66% among 360,000;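 active means inhibition above about 55%, limit read from the data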
HKDC1 inhibitor: HKDC1 hexokinase inhibitors, primary screen, biochemical, fluorescence, uHTS; Q2TB90; recombinant HKDC1, G6PDH/diaphorase resazurin coupled fluorescence; inhibition, % at 20 µM; hit rate 0.16% among 340,000;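 active means inhibition above about 35% when tested at 20 µM, limit read from the data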;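 further: plate controls were DMSO wells with enzyme for no effect and DMSO wells lacking enzyme for full effect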
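Material – in-house recombinant HK5 (HKDC1) enzyme · Quantity – HKDC1 at 5 µg/mL · Buffer or medium – pH 8.0 Tris buffer with 10 mM MgCl2 · Reagent – glucose with 1 mM ATP · Dosing – single 20 µM dose · Times – reaction time 90 min, room temperature, protected from light · Technique – resorufin fluorescence at 613 nm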
PfGluPho inh: PfG6PD enzyme inhibitors, primary screen, biochemical, fluorescence intensity, uHTS; hit rate 0.78% among 350,000; glucose-6-phosphate dehydrogenase-6-phosphogluconolactonase (Plasmodium falciparum 3D7); PfGluPho enzyme, NADPH resazurin-diaphorase fluorescence; inhibition, % at 20 µM; AID 504690, 2011;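 active means inhibition reaching at least a set limit at 20 µM in the primary screen, cut at about 59% in these data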;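 further: 0% = DMSO wells with substrate and 100% = DMSO wells lacking glucose-6-phosphate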
ABHD5 PLIN5 PPI: ABHD5-PLIN5 interaction inhibitors, primary screen, cell lysate, split luciferase complementation, luminescence. Perilipin-5 (Homo sapiens) + 1-acylglycerol-3-phosphate O-acyltransferase ABHD5 (Homo …. Split G. princeps luciferase complementation, 4 h. inhibition, % at 4 µM. hit rate 0.78% among 360,000;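 active means inhibition above the mean inhibition across every tested compound plus 3 SD, cut at about 22% in these data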;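 further: 0% = DMSO only wells and the 100% control is not disclosed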
ABHD5-PLIN5 conf: ABHD5-PLIN5 interaction inhibitors, confirmation, biochemical, luminescence; AID 651612, 2012; shares compounds with ABHD5 PLIN5 PPI; inhibition, % at 4 µM; hit rate 67% among 2,200; in the data active means inhibition above about 23%;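 further: 0% = DMSO vehicle wells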
HNF4 split-luc: HNF4 dimerization inhibitors, counter-screen for ABHD5-PLIN5 interaction inhibitor project, biochemical, split-luciferase complementation, luminescence | shares compounds with ABHD5 PLIN5 PPI | hit rate 77% among 2,200 | inhibition, % at 4 µM;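 active means mean inhibition across replicate wells exceeding the computed hit threshold, cut at about 13% in these data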;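 further: light from luciferase halves that rejoin when HNF4 fusion proteins dimerize; 0% = DMSO only wells and the 100% control is not given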
Target sequence (P41235 whole entry, looked up, the tested form may be a part): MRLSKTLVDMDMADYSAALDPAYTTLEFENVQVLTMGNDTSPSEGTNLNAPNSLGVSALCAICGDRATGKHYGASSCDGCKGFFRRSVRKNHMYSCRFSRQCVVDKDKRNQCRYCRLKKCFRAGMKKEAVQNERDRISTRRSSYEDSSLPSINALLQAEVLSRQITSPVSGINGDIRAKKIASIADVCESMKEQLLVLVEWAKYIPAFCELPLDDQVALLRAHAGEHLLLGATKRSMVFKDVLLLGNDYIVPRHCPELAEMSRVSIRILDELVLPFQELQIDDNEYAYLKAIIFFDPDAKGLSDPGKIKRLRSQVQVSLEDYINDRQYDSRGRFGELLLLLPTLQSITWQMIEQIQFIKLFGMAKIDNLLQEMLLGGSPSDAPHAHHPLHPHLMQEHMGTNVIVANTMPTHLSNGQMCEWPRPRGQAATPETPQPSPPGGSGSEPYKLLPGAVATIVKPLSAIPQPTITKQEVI
* marks the source's active call; other numbers are inactive results; nt = no result shown. Compounds with a hit are over-represented: about 2.2% of the library has one in this group of screens.

SMILES	Granule exo inh	HKDC1 inhibitor	PfGluPho inh	ABHD5 PLIN5 PPI	ABHD5-PLIN5 conf	HNF4 split-luc
CCOC(=O)N/N=C/c1cn(Cc2ccc(Cl)cc2)c2ccccc12	-4	-5	-13	-3	nt	nt
Cc1ccc(-c2nc3cnccn3c2Nc2c(C)cccc2C)o1	36	2	54	38*	30*	94*
O=C1CCCC(=O)C1CS(=O)(=O)c1ccccc1	-1	-9	-9	41*	46*	98*
CNCCCOc1ccc(C)cc1OC	-1	-6	-15	57*	2	-1
Cc1c(C(=O)NCC(C)C)sc2nc(-c3ccc(F)cc3)cn12	6	-6	16	6	nt	nt
CCNC(=O)COC(=O)CNC(=O)c1cc(Cl)cc([N+](=O)[O-])c1	1	-6	-4	3	nt	nt
CCOC(=O)/C(=C/c1c(C)n(C)c2ccc([N+](=O)[O-])cc12)C(C)=O	2	10	54	46*	83*	76*
COc1cc(CC(=O)NCCCc2ccccc2)cc(OC)c1OC	3	-2	2	2	nt	nt
CCCc1c(C(=O)N/N=C/c2cccc(OCc3ccc(F)cc3)c2)nnn1-c1nonc1N	24	2	17	4	nt	nt
CCC(CC)C(=O)NN(C(=O)c1ccncc1)C1CC(=O)N(c2ccccc2)C1=O (stereo not given)	1	-3	10	-3	nt	nt
OCc1ccccc1CNCc1ccccc1	0	-4	2	-1	nt	nt
CC(C)(C)NC(=O)C(c1ccncc1)n1c(=O)c(-c2ccco2)nc2ccccc21 (stereo not given)	-10	nt	nt	48*	44*	14*
COc1ccc(NC(=O)NCc2ccccn2)c(OC)c1	-2	2	-14	-2	nt	nt
O=C(Nc1ccc2c(c1)OCCO2)C(C1CC1)n1c(=O)c(-c2ccco2)nc2ccccc21 (stereo not given)	-5	nt	nt	2	nt	nt
C=C1C(=O)[C@]23C[C@H]1CC[C@H]2[C@]1(C)[C@@H](OC(C)=O)CC[C@@](C)(C(=O)O)[C@H]1C[C@@H]3O	2	nt	nt	52*	53*	105*
COc1ccc(NC(=O)CCc2nnc3ccc(NCc4ccco4)nn23)cc1OC	1	3	4	34*	12	13*
O=C(/C=C/c1cccc(O)c1)c1cccnc1	0	-3	11	47*	70*	64*
C=CCn1c2ccccc2c2n[nH]c(=S)nc21	12	-4	50	-8	nt	nt
CC(=O)O[C@@H]1C[C@H]2C(C)(C)C(=O)C=C[C@]2(C)[C@H]2CC[C@@]3(C)[C@H](c4ccoc4)OC(=O)[C@H]4O[C@]43[C@@]21C	-4	6	15	27*	43*	30*
COc1ccc(S(=O)(=O)N(C(=O)C(C)C)c2ccc3oc(=O)sc3c2)cc1	-1	-18	-16	32*	-71	39*
CC1=CC(=O)C=CC1=Nc1ccc(N(C)C)cc1	84*	nt	nt	86*	98*	113*
O=c1c(-c2ccco2)nc2ccccc2n1C(c1ccccc1)c1nc2ccccc2[nH]1 (stereo not given)	-1	nt	nt	36*	28*	16*
Cc1ccc(/C=C/C(=O)c2cc(Br)ccc2OC(=O)c2ccco2)cc1	3	30	13	74*	95*	74*
CCCCCNC(=O)C(c1ccncc1)n1c(=O)c(-c2cc3ccccc3[nH]2)nc2ccccc21 (stereo not given)	-2	nt	nt	-3	nt	nt
Cc1ccc(OCC(=O)Nc2ccc(N3CCN(C(=O)c4ccco4)CC3)cc2)cc1	3	1	-1	-6	nt	nt
CCOC(=O)c1c(-c2ccc(C)o2)csc1NC(=O)CSc1nnnn1-c1ccccc1	95*	-6	54	40*	23*	62*
COc1ccccc1-[n+]1c(C)cc(/C=C2\Sc3ccccc3N2C)cc1C	45	31	43	13	nt	nt

Screens from PubChem.
